Experimental findings from ChEMBL document CHEMBL4680287, “Ibrexafungerp: An orally active β-1,3-glucan synthesis inhibitor” (Bioorg Med Chem Lett, 2021) are described below.

The nature of data set [1]: Dose normalized AUC in po dosed mouse. The data set is classed as ADME, organism-based. The settings on record: in vivo.
Data set [2] concerns Candida albicans. Kind of data set: Antifungal activity against Candida albicans MY1055 infected in DBA/2 mouse model of disseminated candidiasis assessed as reduction in fungal burden in kidney by measuring log change in colony forming units at 12.5 mg/kg, po bid for 7 days by TOKA. The data set is classed as functional. The settings on record: time 7 day. The essentials: (§1)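 Murine disseminated candidiasis model (TOKA) in mice challenged with C. albicans MY1055 at 2.44 x 10^4 CFU/mouse. Dosed PO, or IP where stated. Kidneys collected aseptically 7 days after challenge and CFUs/g counted. Change in log CFU/g is relative to sham-treated controls; significance by two-tailed t test. Clearance is the percentage of kidneys below the detection limit.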

For data set [3], the system named is Candida albicans. Kind of data set: Antifungal activity against Candida albicans MY1055 infected in DBA/2 mouse model of disseminated candidiasis assessed as reduction in fungal burden in kidney by measuring log change in colony forming units at 25 mg/kg, po bid for 7 days by TOKA. The data set is classed as functional. The settings on record: time 7 day. The essentials: as §1

Data set [4] in a line: Oral bioavailability in mouse. It counts as ADME, organism-based. The settings on record: in vivo. The essentials: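 Oral bioavailability calculated as oral AUC normalized to the IV dose, divided by the IV AUC.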
The subject of data set [5] is Candida albicans. Kind of data set: Antifungal activity against Candida albicans MY1055 assessed as fungal growth inhibition measured after 24 hrs in presence of 50% mouse serum by liquid microdilution method. It counts as functional. The essentials: (§2)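 Broth microdilution per CLSI protocols in RPMI medium. Read-out is the MIC, the lowest concentration completely inhibiting fungal growth. Run without serum and with added serum.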
In general terms: In broth dilution the organism is exposed to a series of concentrations in liquid medium.

Data set [6] deals with Candida albicans. Nature of the data set: Antifungal activity against Candida albicans MY1055 assessed as fungal growth inhibition measured after 24 hrs by liquid microdilution method. It counts as functional. The essentials: as §2
The nature of data set [7]: Inhibition of beta-1,3-glucan synthase in Candida albicans MY1055 microsomal membrane assessed as inhibition of TCA-insoluble material formation using UDP-[3H]-glucose as substrate incubated for 2 hrs in presence of GTP by radioactivity-based assay. It counts as microsomes, Microsome. The essentials: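 GS IC50 measured using Candida albicans MY1055 microsomal membrane fragments as the enzyme source.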

Data set [8] relates to Candida albicans. Nature of the data set: Antifungal activity against Candida albicans MY1055 infected in DBA/2 mouse model of disseminated candidiasis assessed as reduction in fungal burden in kidney by measuring log change in colony forming units at 6.25 mg/kg, po bid for 7 days by TOKA. The data set is classed as functional. Particulars: time 7 day. The method, boiled down:
as §1

Another data set relates to Aspergillus fumigatus. Nature of the data set: Antifungal activity against Aspergillus fumigatus MF5668 assessed inhibition of fungal growth by measuring morphological changes measured after 24 hrs by microscopy. It counts as functional. Particulars: read-out: MEC. The method, boiled down: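 Microdilution per CLSI protocols in RPMI medium. Read-out is the minimum effective concentration (MEC). Run without serum and with 50% human serum.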

Structures are written as SMILES. In brackets after ≈: the same amount, converted by molar mass.

Molecule `CN[C@@](C)(CO[C@H]1[C@H](n2ncnc2-c2cccnc2)C[C@@]23COC[C@]1(C)[C@@H]2CC[C@H]1C3=CC[C@@]2(C)[C@H](C(=O)O)[C@@](C)([C@H](C)C(C)C)CC[C@]12C)C(C)C` had an AUC/dose in [1] of 0.59 µM·kg·h/mg. Further, the figures for the Activity with Candida albicans [2], with Candida albicans [3] and in the data set with Candida albicans [8] were -2.4 deltalog10CFU, -3 deltalog10CFU and -1.1 deltalog10CFU, respectively. Moreover, the bioavailability – broadly, dose-corrected exposure relative to a reference, in per cent – in data set [4] stood at 21%. Moreover, the MIC (in general, the lowest concentration found to suppress growth) worked out at 1 µg/mL with Candida albicans [5] and 0.25 µg/mL (≈ 0.342 µM) with Candida albicans [6]. Moreover, the IC50 – broadly, the concentration at which inhibition is half-maximal – in data set [7] was found to be 0.005 µg/mL. The minimal effective concentration in the data set with Aspergillus fumigatus was below 0.03 µg/mL.

Regarding `CC(C)[C@@H](C)[C@@]1(C)CC[C@]2(C)[C@H]3CC[C@@H]4[C@@]5(COC[C@@]4(C)[C@@H](OC[C@](C)(N)C4(C)CC4)[C@H](n4ncnc4-c4ccncc4)C5)C3=CC[C@@]2(C)[C@@H]1C(=O)O`, the AUC/dose in [1] was determined as 0.65 µM·kg·h/mg. The values for the Activity in the data set on Candida albicans [2], with Candida albicans [3] and with Candida albicans [8] were -2.6 deltalog10CFU, -4.3 deltalog10CFU and -1.5 deltalog10CFU, respectively. In addition, the bioavailability in [4] is 36%. Also, the MIC in the data set with Candida albicans [5] is 0.5 µg/mL; in the data set with Candida albicans [6] it was below 0.03 µg/mL. Besides, the IC50 in data set [7] was determined as 0.002 µg/mL. In the data set with Aspergillus fumigatus, the minimal effective concentration was below 0.03 µg/mL.

In the case of `CC(C)[C@@H](C)[C@@]1(C)CC[C@]2(C)[C@H]3CC[C@@H]4[C@@]5(COC[C@@]4(C)[C@@H](OC[C@](C)(N)C(C)C)[C@H](n4ncnc4-c4ccccc4)C5)C3=CC[C@@]2(C)[C@@H]1C(=O)O`, the AUC/dose in [1] was determined as 0.5 µM·kg·h/mg. The Activity with Candida albicans [2] is given as -1.7 deltalog10CFU; with Candida albicans [3], -2.4 deltalog10CFU; in the data set on Candida albicans [8], -0.2 deltalog10CFU. For the same molecule, the bioavailability in [4] was 28%. For the same molecule, the MIC stood at 4 µg/mL with Candida albicans [5] and 0.25 µg/mL (≈ 0.35 µM) with Candida albicans [6]. Besides, the IC50 in data set [7] came to 0.003 µg/mL. Besides, in the data set with Aspergillus fumigatus, the minimal effective concentration is below 0.03 µg/mL.

`CC(C)[C@@H](C)[C@@]1(C)CC[C@]2(C)[C@H]3CC[C@@H]4[C@@]5(COC[C@@]4(C)[C@@H](OC[C@](C)(N)C(C)C)[C@H](n4ncnc4-c4ccncc4F)C5)C3=CC[C@@]2(C)[C@@H]1C(=O)O`: the AUC/dose in [1] stood at 0.34 µM·kg·h/mg. Moreover, the values for the Activity in the data set on Candida albicans [2], with Candida albicans [3] and in the data set on Candida albicans [8] were -2.5 deltalog10CFU, -4.2 deltalog10CFU and -2.6 deltalog10CFU, respectively. In addition, in data set [4], the bioavailability worked out at 26%. The results for the MIC in the data set with Candida albicans [5] and with Candida albicans [6] were 1 µg/mL and 0.015 µg/mL (≈ 0.0204 µM), respectively. Moreover, the IC50 in data set [7] was 0.001 µg/mL. The minimal effective concentration in the data set on Aspergillus fumigatus was 0.008 µg/mL.

As to `CN[C@@](C)(CO[C@H]1[C@H](n2ncnc2-c2ccncc2)C[C@@]23COC[C@]1(C)[C@@H]2CC[C@H]1C3=CC[C@@]2(C)[C@H](C(=O)O)[C@@](C)([C@H](C)C(C)C)CC[C@]12C)C(C)C`, the AUC/dose in data set [1] is 0.83 µM·kg·h/mg. Besides, the figures for the Activity in the data set on Candida albicans [2], in the data set on Candida albicans [3] and in the data set with Candida albicans [8] were -3.1 deltalog10CFU, -3.7 deltalog10CFU and -0.9 deltalog10CFU, respectively. In [4], this molecule showed a bioavailability of 29%. Besides, the MIC was 0.5 µg/mL in the data set on Candida albicans [5] and 0.06 µg/mL (≈ 0.0822 µM) with Candida albicans [6]. For the same molecule, the IC50 in data set [7] amounted to 0.001 µg/mL. The minimal effective concentration with Aspergillus fumigatus is below 0.03 µg/mL.

As to `CC(C)[C@@H](C)[C@@]1(C)CC[C@]2(C)[C@H]3CC[C@@H]4[C@@]5(COC[C@@]4(C)[C@@H](OC[C@](C)(N)C(C)C)[C@H](n4ncnc4-c4ccnnc4)C5)C3=CC[C@@]2(C)[C@@H]1C(=O)O`, in [1], the AUC/dose is 0.23 µM·kg·h/mg. The Activity in the data set with Candida albicans [2] was -1.2 deltalog10CFU; in the data set on Candida albicans [3], -2.6 deltalog10CFU; with Candida albicans [8], -1.2 deltalog10CFU. This molecule also gave a bioavailability in data set [4] of 29%. Moreover, the MIC with Candida albicans [5] is 1 µg/mL; in the data set on Candida albicans [6], 0.125 µg/mL (≈ 0.174 µM). In addition, the IC50 in data set [7] was found to be 0.002 µg/mL. The minimal effective concentration in the data set on Aspergillus fumigatus was below 0.03 µg/mL.
